This excerpt belongs to a sample that is enriched for hits.
HUVEC inhibit: inhibitors of HUVEC proliferation, primary screen, cell-based, 384-well | CellTiter-Glo luminescence, 72 h; stronger effect = lower value | AID 648, 2007 | actives 1.1% (n = 86,000) | viability, % at 10 µM (by protocol);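 active means viability at or below 30%; inactive means viability above 30%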;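 further: 100% = median luminescence of DMSO-only cell control wells on each plate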
HCT116 PTEN-null: growth suppression of PTEN-null HCT116, primary screen, cell-based, CellTiter-Glo; viability, % at 10 µM; actives 1.2% (n = 140,000); HCT116 PTEN-null viability, 60 h; stronger effect = lower value;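 active means viability at or below a set limit, 4 SD under the median of all tested compounds, cut at about 3.7% in these data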;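 further: PTEN knockout HCT116 line with beta catenin targeted HCT116 as companion control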
bCat KO growth: primary screen for growth suppressors in beta-catenin knockout HCT116 cells (colon tumor, human) | HCT116 beta-catenin knockout viability, CellTiter-Glo, 60 h; stronger effect = lower value | viability, % at 10 µM | actives 1.5% (n = 140,000) | AID 818, 2007;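 active means viability at or under a set limit, the compound median less 4 SD, cut at about 6% in these data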;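 further: 0% = Hyamine 1622 control at 20 µM and 100% = untreated cell control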
Fibroblast inh: antiproliferative effect on LL 47 fibroblasts – human, LL 47 cells, CellTiter-Glo luminescence, primary screen. LL 47 human lung fibroblast viability, ATP luminescence; stronger effect = lower value. viability, % at 10 µM. actives 1.1% (n = 85,000). AID 719, 2007;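 active means viability at or below 50% in the single dose screen; inactive means viability above 50%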;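 further: compound exposure lasted 72 h before the ATP readout; 100% = median luminescence of untreated cell-only wells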
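Assay system: human lung fibroblast line LL 47, low passage. Input: 1,150 fibroblasts seeded per well. Times: overnight cell rest, 72 h compound treatment at 37 °C. Evaluation: % viability of median cell-only signal. Technique: luminescent ATP detection, CellTiter-Glo. Control set: cell-only wells, no compound.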
H69AR growth 86K: proliferation blockers of H69AR lung cancer cells, primary screen, cell-based, human, 86K library; actives 6% (n = 85,000); H69AR lung tumor viability, ATP luminescence, 72 h; stronger effect = lower value; viability, % at 10 µM; AID 598, 2007;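 active means viability at or below 40%; inactive means viability above 40%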;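 further: multidrug resistant small cell line overexpressing MRP-1 efflux transporter; 100% = mean luminescence of untreated control wells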
* = called active by the depositor; / = not tested or not shown; ! = not active in a repeat.

SMILES	HUVEC inhibit	HCT116 PTEN-null	bCat KO growth	Fibroblast inh	H69AR growth 86K
Cc1ccccc1Nc1nnc(SCC(=O)NC(=O)NCc2ccco2)s1	85	74	64	93	32*
Cc1ccc(N=N/C(=C\O)C(=O)c2ccncc2)cc1	78	95	89	91	98
CCCCN(C(=O)c1cc2ccccc2o1)c1c(N)n(CCC)c(=O)[nH]c1=O	/	84	95	/	/
COC(=O)C1=C(CSc2nc3ccccc3s2)NC(=O)NC1c1ccc(F)cc1 (configuration not stated)	/	55	58	/	/
CCc1[nH]nc2c1C(c1ccc(Br)s1)C(C#N)=C(N)O2 (configuration not stated)	69	33	34	24*	1.7*
O=[N+]([O-])c1ccc(Sc2nccn2Cc2ccccc2)c([N+](=O)[O-])c1	/	5	4.8*	/	/
COC(=O)c1ccc(Oc2nc(C(N)=O)cc(-c3ccccc3)n2)cc1	101	9	22	99	12*
CCN(CCO)Cc1csc2ccc(C(C)(C)C)cc12	/	71	65	/	/
Cc1ccc2oc(=O)c3cnn(CC(=O)Nc4cc(-c5cccc(F)c5)no4)c3c2c1	/	98	103	/	/
Cc1cc2ncn(-c3ncnc4sc5c(c34)CCC(C)C5)c2cc1C (configuration not stated)	/	99	98	/	/
COc1ccc(OC)c(Nc2cc(-c3ccccc3)nc(N)n2)c1	44	13	13	64	25*
Cc1ccc2[nH]cc(C(=O)CCl)c2c1	/	2.3*	2.8*	/	/
COc1cc(-c2nnc(Sc3ccc(C(F)(F)F)cc3[N+](=O)[O-])o2)cc(OC)c1OC	72	5	7	83	1.0*
COc1ccc(-n2c(N3CCN(C)CC3)nc3sc4c(c3c2=O)CCCCC4)cc1	22*	54	39	62	22*
N#Cc1c(N)nc(SCC(=O)NC2CCCCC2)c(C#N)c1-c1ccc(Cl)cc1	66	41	27	66	36*
Cc1ccc(-n2nnnc2-c2nc3ccccc3s2)cc1	/	99	93	/	/
COc1ccc(-c2nnn(CC(=O)N(Cc3cccs3)C(C)C(=O)NC3CCCC3)n2)cc1OC (configuration not stated)	91	83	69	92	105
N#CC1=C(N)Oc2n[nH]c(-c3cccs3)c2C1C1CCCCC1 (configuration not stated)	72	89	92	100	38*
Cc1ccc(/C=N/Nc2ncc(Cl)cc2Cl)s1	62	41	36	47*	50
Cc1ccc(NC(=O)c2ccc(-c3nn(C)c(=O)c4ccccc34)cc2)cc1	67	79	87	106	35*
O=C(OC(C(=O)Nc1cccc(C(F)(F)F)c1)c1ccccc1)C1CCCCC1 (configuration not stated)	/	8	21	/	/
Cc1ccc(C(=O)Nc2ccccc2C(=O)NC(C(=O)O)C(C)C)cc1 (configuration not stated)	93	0.8*	0.5*	102	94
O=C(Nc1ccc2nc(-c3ccco3)[nH]c2c1)c1cccs1	94	78	87	91	40*
CON(c1nc(Cl)nc(N(C)C)n1)S(=O)(=O)c1ccccc1Cl	90	90	86	91	22*
O=C(Nc1nnc(C2CC2)o1)c1ccc(S(=O)(=O)N2CCCc3ccccc32)cc1	62	15	12	71	18*
SMILES	HUVEC inhibit	HCT116 PTEN-null	bCat KO growth	Fibroblast inh	H69AR growth 86K
COc1cccc(C(=O)Nc2ncc3c(n2)CC(c2ccc(OC)cc2OC)CC3=O)c1 (configuration not stated)	57	16	20	69	18*
CC(=O)NC1=C(N(C)C2CCS(=O)(=O)C2)C(=O)c2ccccc2C1=O (configuration not stated)	/	3.4*	3.5*	/	/
O=C(Nc1ccc(S(=O)(=O)N2CCCCC2)cc1)c1ccc(CN2CCOCC2)cc1	67	10	5.9*	69	61
CC(=O)Nc1cc(C(=O)N2CCc3ccccc3C2)ccc1Sc1ccc(Cl)cc1	/	84	91	/	/
C=CCn1c(SCc2nc3ccccc3c(=O)[nH]2)nc2ccccc2c1=O	73	66	70	86	5.6*
CCOC(=O)c1c(C)nc(SCC(N)=O)c(C#N)c1-c1ccccc1	/	95	83	/	/
CCOc1ccc2nc(Nc3nc(CSc4nnnn4-c4ccccc4)cc(=O)[nH]3)nc(C)c2c1	53	63	70	96	4.5*
Cc1sc2ncnc(SCC(=O)NNC(=O)COc3cccc4ccccc34)c2c1C	/	93	100	/	/
COC(=O)c1c(C)n(-c2ccc(C)cc2)c2ccc(O)cc12	27*	31	41	88	23*
N#Cc1ccc(C(=O)Nc2cc(S(=O)(=O)N3CCCC3)ccc2OCC(F)(F)F)cc1	/	99	86	/	/
Cc1c(NC(=S)NC(NC(=O)C(C)(C)C)C(Cl)(Cl)Cl)c(=O)n(-c2ccccc2)n1C (configuration not stated)	/	102	92	/	/
Cc1ccc2nc(NC(=O)c3ccc(OCC4CCCO4)cc3)sc2c1 (configuration not stated)	/	22	30	/	/
CN(C(=O)Nc1ccccc1)C1CCS(=O)(=O)C1 (configuration not stated)	92	100	91	114	90
Cc1ccc(S(=O)(=O)Nc2nc3ccccc3nc2NCc2ccco2)cc1	80	57	52	82	36*
O=C(CNC1CCCCCC1)Nc1ccc(N2CCCC2)cc1	/	63	66	/	/
CCSc1nnnn1-c1ccccc1	91	96	92	100	99
CCc1cc2c(=O)c(-c3cnn(-c4ccccc4)c3)c(C(F)(F)F)oc2c(CN(C)C)c1O	/	94	93	/	/
CCCCNC(=O)CCn1c(=O)c2ccccc2n(Cc2ccc(Cl)cc2)c1=O	/	11	23	/	/
CCCCCn1c(=O)[nH]c2cc(C(=O)NCc3ccc4c(c3)OCO4)ccc2c1=O	59	72	85	89	32*
CCc1cccc(NC(=O)NC(=O)Cn2nnc(C(=O)OC)c2C(=O)OC)c1	/	93	82	/	/
COc1ccc(C(C(=O)NC2CCCCC2)N(C(=O)CCl)c2cccc(Cl)c2)cc1 (configuration not stated)	/	1.6*	2.3*	/	/
CC(NC(=O)CN1C(=O)NC(Cc2ccccc2)(Cc2ccccc2)C1=O)C12CC3CC(CC(C3)C1)C2 (configuration not stated)	74	62	74	89	6.3*
Cc1cc[n+](C2=C([O-])c3ccccc3C(=O)/C2=N\S(=O)(=O)c2cccs2)cc1C	/	1.8*	1.6*	/	/
Cn1c(CC(=O)Nc2ccccc2C(F)(F)F)c(Sc2ccccc2)c2ccccc21	/	81	84	/	/
Cc1nc(N2CCOCC2)c2cc(-c3ccccc3)sc2n1	83	56	50	87	81
O=C(N/N=C1\CCCc2ccccc21)c1ccccc1[N+](=O)[O-]	97	99	94	105	86

Screening results (PubChem)
